Laboratory results reported in ChEMBL document CHEMBL1143714, “Nocardichelins A and B, siderophores from Nocardia strain acta 3026” (2007).
Active and inactive are the calls of the source. No cut-off for these calls is given here.

Key:
HepG2 = assay: Growth inhibition of human HepG2 cells after 48 hrs; format: functional; conditions: HepG2, 48 h
How it was run: (§1)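 Run per NCI guidelines. Cells grown in RPMI 1640 with 10% fetal calf serum, 5% CO2, humidified. Compounds added after 24 h as DMSO solutions at 0.1-10 µg/mL, 0.1% final DMSO, then 48 h further culture. Cell count by sulforhodamine B protein staining. GI50 (50% growth inhibition) and TGI derived.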

Saccharomyces cerevisiae = assay: Growth inhibition against yeast after 48 hrs by agar plate diffusion assay; format: functional, organism-based
How it was run: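 10 µL sample aliquots applied to 6 mm filter disks placed on inoculated test plates; fungal plates incubated 48 h at temperature optimal for the test organism; activity read from growth inhibition on agar.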

[1] = Growth inhibition of human MCF cells after 48 hrs; format: functional; how it was run: as §1
AGS = assay: Growth inhibition of human AGS cells after 48 hrs; format: functional; how it was run: as §1

Compound	GI50 (HepG2) [nM]	TGI (HepG2) [nM]	Activity (Saccharomyces cerevisiae)	GI50 [1] [nM]	TGI [1] [nM]	GI50 (AGS) [nM]	TGI (AGS) [nM]
CCCCCCCCCCC/C=C\C(=O)N(O)CCCCCNC(=O)CCC(=O)N(O)CCCCCNC(=O)[C@@H]1COC(c2ccccc2O)=N1 [NOCARDICHELIN B]	69.9	335	inactive	1130	3490	44.7	1500
CCCCCCCCCCCCC/C=C\C(=O)N(O)CCCCCNC(=O)CCC(=O)N(O)CCCCCNC(=O)[C@@H]1COC(c2ccccc2O)=N1 [NOCARDICHELIN A]	282	471	inactive	202	538	28.2	202
